We go through three molecules from ChEMBL document CHEMBL4014350, “Alkoxyurea-Based Histone Deacetylase Inhibitors Increase Cisplatin Potency in Chemoresistant Cancer Cell Lines” (J Med Chem, 2017).

The target of assay [1] is T1, Histone deacetylase 1/6 (Homo sapiens) (UniProt Q13547+Q9UBN7). Description: Inhibition of HDAC1/HDAC6 in human Cal27CisR cells assessed as potentiation of 10 uM cisplatin-induced cytotoxicity by measuring combination index at 800 nM preincubated for 48 hrs followed by cisplatin treatment measured after 72 hrs by MTT assay.
T1 sequence (Q13547 whole entry, looked up): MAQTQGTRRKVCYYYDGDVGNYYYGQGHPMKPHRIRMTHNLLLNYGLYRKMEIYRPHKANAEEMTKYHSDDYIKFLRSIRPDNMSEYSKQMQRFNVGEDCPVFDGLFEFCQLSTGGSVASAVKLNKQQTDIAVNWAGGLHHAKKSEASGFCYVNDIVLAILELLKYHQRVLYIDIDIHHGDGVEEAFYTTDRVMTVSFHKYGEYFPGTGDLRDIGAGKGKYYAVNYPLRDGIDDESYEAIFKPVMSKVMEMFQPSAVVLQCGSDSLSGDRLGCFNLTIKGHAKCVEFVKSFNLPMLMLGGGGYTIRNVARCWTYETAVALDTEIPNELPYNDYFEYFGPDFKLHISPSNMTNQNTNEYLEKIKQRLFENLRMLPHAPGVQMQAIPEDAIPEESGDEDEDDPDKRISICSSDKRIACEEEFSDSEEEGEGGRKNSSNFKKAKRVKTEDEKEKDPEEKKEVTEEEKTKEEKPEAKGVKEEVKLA
T1 sequence (Q9UBN7 whole entry, looked up): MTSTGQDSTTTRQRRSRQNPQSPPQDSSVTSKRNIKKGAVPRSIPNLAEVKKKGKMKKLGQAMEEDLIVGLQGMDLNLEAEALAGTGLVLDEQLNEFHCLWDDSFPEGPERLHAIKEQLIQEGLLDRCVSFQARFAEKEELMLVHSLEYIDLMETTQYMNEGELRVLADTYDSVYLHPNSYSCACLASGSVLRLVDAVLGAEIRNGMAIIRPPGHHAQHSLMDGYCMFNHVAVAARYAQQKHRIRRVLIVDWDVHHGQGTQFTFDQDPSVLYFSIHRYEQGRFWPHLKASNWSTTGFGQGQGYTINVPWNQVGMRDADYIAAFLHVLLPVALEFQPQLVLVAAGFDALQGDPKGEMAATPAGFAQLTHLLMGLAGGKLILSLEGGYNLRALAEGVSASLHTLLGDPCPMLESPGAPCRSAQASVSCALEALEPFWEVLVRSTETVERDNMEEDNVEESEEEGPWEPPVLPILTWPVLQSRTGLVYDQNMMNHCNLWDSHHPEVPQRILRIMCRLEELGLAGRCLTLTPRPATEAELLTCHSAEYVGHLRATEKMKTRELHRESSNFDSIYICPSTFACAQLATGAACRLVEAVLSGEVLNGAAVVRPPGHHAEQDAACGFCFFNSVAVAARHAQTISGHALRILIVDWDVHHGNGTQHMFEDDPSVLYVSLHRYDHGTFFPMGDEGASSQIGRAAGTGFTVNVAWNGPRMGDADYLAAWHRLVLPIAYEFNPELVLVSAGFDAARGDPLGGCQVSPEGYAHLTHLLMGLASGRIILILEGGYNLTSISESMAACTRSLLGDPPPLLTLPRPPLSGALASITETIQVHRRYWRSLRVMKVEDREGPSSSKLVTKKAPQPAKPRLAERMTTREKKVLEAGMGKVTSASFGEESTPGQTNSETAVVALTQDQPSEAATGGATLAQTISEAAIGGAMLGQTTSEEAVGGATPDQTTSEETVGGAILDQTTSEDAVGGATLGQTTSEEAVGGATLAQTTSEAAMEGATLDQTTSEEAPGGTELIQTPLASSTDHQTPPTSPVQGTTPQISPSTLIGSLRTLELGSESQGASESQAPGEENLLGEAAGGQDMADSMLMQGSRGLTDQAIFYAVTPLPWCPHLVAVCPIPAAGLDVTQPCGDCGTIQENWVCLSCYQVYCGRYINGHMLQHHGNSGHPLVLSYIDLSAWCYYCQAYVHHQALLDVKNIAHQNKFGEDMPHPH
Assay [2] addresses T1, Histone deacetylase 1/6 (Homo sapiens). Description: Inhibition of HDAC1/HDAC6 in human Cal27CisR cells assessed as potentiation of 5 uM cisplatin-induced cytotoxicity by measuring combination index at 800 uM preincubated for 48 hrs followed by cisplatin treatment measured after 72 hrs by MTT assay. Type of assay: cell-based. In a few lines:
(§1)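 Cal27 and cisplatin-resistant Cal27CisR cells were preincubated with the HDAC inhibitor for 48 h, then given cisplatin in combination. Viability was read by MTT after 72 h. The combination index was computed by the Chou–Talalay method: CI > 1 is antagonism, CI = 1 is additive, and CI < 0.9 is synergism. Points with fraction affected below 0.20 were flagged.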

The test system of another assay is ONS-76. Description: Antiproliferative activity against human ONS76 cells after 72 hrs by Celltiter-Glo assay. The conditions noted are these: ONS-76, 72 h. Type of assay: functional, cell-based.
Assay [3] has as its target T1, Histone deacetylase 1/6 (Homo sapiens). Description: Inhibition of HDAC1/HDAC6 in human Cal27CisR cells assessed as potentiation of 3.16 uM cisplatin-induced cytotoxicity by measuring combination index at 600 nM preincubated for 48 hrs followed by cisplatin treatment measured after 72 hrs by MTT assay.
The next assay concerns the target T2, Histone deacetylase 8 (Homo sapiens, UniProt Q9BY41).
T2 sequence (Q9BY41 whole entry): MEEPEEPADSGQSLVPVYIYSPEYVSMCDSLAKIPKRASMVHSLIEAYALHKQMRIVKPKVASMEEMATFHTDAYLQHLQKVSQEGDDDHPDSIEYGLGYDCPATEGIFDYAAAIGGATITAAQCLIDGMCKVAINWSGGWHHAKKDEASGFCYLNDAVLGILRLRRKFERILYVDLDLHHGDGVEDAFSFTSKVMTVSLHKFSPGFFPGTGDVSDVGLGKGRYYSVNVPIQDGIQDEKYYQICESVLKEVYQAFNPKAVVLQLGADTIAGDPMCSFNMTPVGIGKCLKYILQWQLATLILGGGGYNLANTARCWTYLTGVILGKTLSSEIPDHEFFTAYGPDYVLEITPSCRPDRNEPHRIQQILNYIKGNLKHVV
Kind of assay: Inhibition of human HDAC8 using Z-L-Lys(epsilon-trifluoroacetyl)-AMC as substrate measured after 90 mins by fluorescence assay.

The nature of assay [4]: Inhibition of HDAC in human Cal27CisR cells using Boc-Lys(epsilon-Ac)-AMC as substrate preincubated for 18 hrs followed by substrate addition measured after 3 hrs by fluorescence assay. Type of assay: cell-based.
The subject of assay [5] is CAL-27. Description: Potentiation of 2 uM cisplatin-induced cytotoxicity against human CAL27 cells assessed as decrease in cell viability by measuring combination index at 800 uM preincubated for 48 hrs followed by cisplatin treatment measured after 72 hrs by MTT assay. Type of assay: functional. The settings on record: in the assay text read “at 800 nM” for “at 800 uM”. In a few lines: (§2)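 HDAC inhibitor was added 48 h before cisplatin, then cells were exposed to cisplatin for 72 h and viability was read by MTT assay. Combination index was computed by the Chou–Talalay method: CI > 1 is antagonism, CI = 1 additive, CI < 0.9 synergism. Points with fraction affected below 0.20 were flagged.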

The target of assay [6] is T1, Histone deacetylase 1/6 (Homo sapiens). Description: Inhibition of HDAC1/HDAC6 in human Cal27CisR cells assessed as potentiation of 20 uM cisplatin-induced cytotoxicity by measuring combination index at 800 nM preincubated for 48 hrs followed by cisplatin treatment measured after 72 hrs by MTT assay.
The subject of assay [7] is CAL-27. Kind of assay: Potentiation of 1 uM cisplatin-induced cytotoxicity against human CAL27 cells assessed as decrease in cell viability by measuring combination index at 500 uM preincubated for 48 hrs followed by cisplatin treatment measured after 72 hrs by MTT assay. Type of assay: functional. An outline of the steps:
as §2

Assay [8] concerns the target T1, Histone deacetylase 1/6 (Homo sapiens). Kind of assay: Inhibition of HDAC1/HDAC6 in human Cal27CisR cells assessed as potentiation of 5 uM cisplatin-induced cytotoxicity by measuring combination index at 700 uM preincubated for 48 hrs followed by cisplatin treatment measured after 72 hrs by MTT assay. Type of assay: cell-based. An outline of the steps:
as §1

Assay [9] has the same target. Description: Inhibition of HDAC1/HDAC6 in human Cal27CisR cells assessed as potentiation of 3.16 uM cisplatin-induced cytotoxicity by measuring combination index at 500 nM preincubated for 48 hrs followed by cisplatin treatment measured after 72 hrs by MTT assay.
The species entered for a further assay is Homo sapiens. Kind of assay: Selectivity ratio of IC50 for recombinant human N-terminal GST-tagged/C-terminal His-tagged HDAC4 to IC50 for full length human recombinant N-terminal GST-tagged HDAC6 expressed in baculovirus infected sf9 cells. In a few lines:
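Ratio of isolated-enzyme IC50 values. The HDAC4 IC50 was determined in duplicate by an external contract service. The HDAC6 IC50 was the mean ± SD of three independent experiments.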

In assay [10] the test system is CAL-27. Description: Potentiation of 0.5 uM cisplatin-induced cytotoxicity against human CAL27 cells assessed as decrease in cell viability by measuring combination index at 800 uM preincubated for 48 hrs followed by cisplatin treatment measured after 72 hrs by MTT assay. Type of assay: functional. An outline of the steps:
as §1

Assay [11] has as its target T1, Histone deacetylase 1/6 (Homo sapiens). Kind of assay: Inhibition of HDAC1/HDAC6 in human Cal27CisR cells assessed as potentiation of 1 uM cisplatin-induced cytotoxicity by measuring combination index at 600 uM preincubated for 48 hrs followed by cisplatin treatment measured after 72 hrs by MTT assay. In kind it is cell-based. An outline of the steps:
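Cal27CisR cells preincubated 48 h with the HDAC inhibitor, then exposed to cisplatin for 72 h. Viability read by MTT. Combination index calculated by the Chou–Talalay method: CI > 1 antagonism, CI = 1 additive, CI < 0.9 synergism. Points with fraction affected below 0.20 are flagged. Values are the mean of three experiments.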

For assay [12] the target is unchanged. Description: Inhibition of HDAC1/HDAC6 in human Cal27CisR cells assessed as potentiation of 10 uM cisplatin-induced cytotoxicity by measuring combination index at 700 nM preincubated for 48 hrs followed by cisplatin treatment measured after 72 hrs by MTT assay.
The target is the same in assay [13]. Kind of assay: Inhibition of HDAC1/HDAC6 in human Cal27CisR cells assessed as potentiation of 10 uM cisplatin-induced cytotoxicity by measuring combination index at 500 nM preincubated for 48 hrs followed by cisplatin treatment measured after 72 hrs by MTT assay.
Assay [14] has as its system CAL-27. Kind of assay: Potentiation of 5 uM cisplatin-induced cytotoxicity against human CAL27 cells assessed as decrease in cell viability by measuring combination index at 500 uM preincubated for 48 hrs followed by cisplatin treatment measured after 72 hrs by MTT assay. In kind it is functional. The settings on record: in the assay text read “at 500 nM” for “at 500 uM”. In a few lines:
as §2

With `COc1cc(NC(=O)NOCCCCCC(=O)NO)c2nccc(C)c2c1`, the CI in assay [1] amounted to 0.23; in assay [2] it was 0.23; in [3], 0.51; in the assay on CAL-27 [5], 0.38; in assay [6], 0.28; with CAL-27 [7], 0.37. Also, the CI was 0.21 in assay [8]; 0.71 in assay [9]; 0.51 with CAL-27 [10]; less than 0.2 in assay [11]; 0.21 in [12]; 0.25 in [13]. The CI with CAL-27 [14] worked out at 0.29. In addition, the values for the IC50 (in the assay with ONS-76; against Histone deacetylase 8; in assay [4]) were 590 nM, 1220 nM and 500 nM, respectively. Further, the Ratio IC50 in the assay listed under Homo sapiens was greater than 3500.
For the molecule `COc1cc(NC(=O)NOCCCCCC(=O)NO)c2nc(OC)cc(C)c2c1`, the CI in assay [1] came to 0.23; in assay [2], 0.26; in assay [3] it was 0.24; in the assay on CAL-27 [5] it was 0.66; in [6] it was 0.21; in the assay on CAL-27 [7] it was 0.5. Moreover, the CI was found to be 0.23 in [8]; 0.26 in [9]; 0.79 with CAL-27 [10]; 0.56 in assay [11]; 0.2 in assay [12]; 0.16 in [13]. Moreover, the CI in the assay with CAL-27 [14] came to 0.43. For the same molecule, the 50% inhibitory concentration (IC50) in the assay with ONS-76 turned out to be 650 nM; at Histone deacetylase 8, 1540 nM; in [4], 500 nM. Further, the Ratio IC50 in the assay listed under Homo sapiens was greater than 3500.
On to `COc1cc(NC(=O)NOCCCCCC(=O)NO)c2ncccc2c1`, for which the CI in assay [1] was 0.35; in assay [2], 0.37; in assay [3] it was less than 0.2; in the assay on CAL-27 [5], 0.43; in assay [6], 0.37; in the assay with CAL-27 [7], 0.67. Besides, the CI in assay [8] was 0.41; in [9], less than 0.2; with CAL-27 [10], 0.93; in assay [11] it was less than 0.2; in assay [12], 0.33; in assay [13] it was 0.36. The CI in the assay on CAL-27 [14] came out at 0.35. The figures for the half-inhibitory concentration (IC50) (with ONS-76; against Histone deacetylase 8; in assay [4]) were 2670 nM, 1080 nM and 700 nM, respectively. Moreover, in the assay filed under Homo sapiens, the Ratio IC50 is greater than 3500.
